Activity calls are given as the source filed them. The rule behind the calls is not given here.
Columns and labels:
[1] = Selectivity index, ratio of CC50 for SK6 cells to IC50 for CSFV; format: toxicity; settings: pig, read-out: Ratio CC50/IC50
Method in brief: (§1)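 Selectivity index is CC50/IC50, taken from the cell viability assay (SK6 by MTS, Huh-7.5 by MTT) and the matching pseudo-plaque reduction assay.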

Hepatitis C virus [2] = experiment: Antiviral activity against HCV Jc1/JFH infected in human Huh7.5 cells assessed as reduction of pseudo-plaque formation after 72 hrs by immunoperoxidase monolayer assay; format: functional, organism-based, Hepacivirus hominis; settings: for IC50: Huh7.5, 72 h
Method in brief: (§2)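 Huh-7.5 cells seeded at 1.5 × 10^4 per well, infected next day with Jc1/JFH HCVcc (genotype 2a) at MOI 0.1 for 3 h. Virus removed, medium with compound added; 72 h later cells fixed in cold methanol, permeabilized (0.5% Triton X-100), stained with anti-core antibody (1:300), HRP secondary. Pseudo-plaques counted by microscopy against untreated infected control; IC50 at 50% plaque reduction; three independent experiments.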

[3] = system: Classical swine fever virus; experiment: Antiviral activity against CSFV infected in SK6 cells assessed as reduction of pseudo-plaque formation after 2 days by immunoperoxidase monolayer assay; format: functional, organism-based; settings: 48 h
[4] = Cytotoxicity against SK6 cells assessed as reduction in cell viability after 2 days by MTS method; format: cell-based, Sus scrofa; settings: pig; for Activity: 48 h; for CC50 at 48 h: SK6 cells
Method in brief: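 SK6 viability by MTS (CellTiter 96 AQueous) assay; CC50 is the concentration reducing viability by 50%, taken from the dose-response curve.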

[5] = Selectivity index, ratio of CC50 for Huh7.5 cells to IC50 for HCV Jc1/JFH; format: toxicity; settings: human, read-out: Ratio CC50/IC50; method in brief: as §1
[6] = Cytotoxicity against human Huh7.5 cells assessed as reduction in cell viability after 72 hrs by MTT method; format: cell-based
Hepatitis C virus [7] = experiment: Antiviral activity against HCV genotype 2a JFH1 infected in human Huh7-J20 cells assessed as inhibition of viral RNA replication at 1.56 to 75 uM after 72 hrs by SEAP reporter assay; format: functional, organism-based; settings: Hepacivirus hominis, JFH-1
Method in brief: (§3)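 Huh7-J20 SEAP reporter cells, infected with JFH-1 HCVcc, read-out SEAP chemiluminescence in supernatant after 72 h. Model 1: 1 h compound pretreatment, 3 h infection with compound, then compound-free medium. Model 2: same, with compound kept for the full 72 h. Model 3: 3 h infection, compound added afterwards only. DMSO control; three experiments.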

Hepatitis C virus [8] = experiment: (§4) Antiviral activity against HCV genotype 2a JFH1 infected in human Huh7-J20 cells assessed as inhibition of viral entry at 1.56 to 75 uM pretreated for 1 hr with cells followed by viral infection for 3 hrs and subsequent compound washout measured after 72 hrs by SEAP reporter assay; format: functional, organism-based; settings: Hepacivirus hominis, JFH-1; method in brief: as §3
[9] = Cytotoxicity against human Huh7-J20 cells assessed as decrease in cell viability at 1.56 to 75 uM after 72 hrs by MTT assay; format: cell-based
Method in brief: (§5)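 Uninfected Huh7-J17, Huh7-J20 or Huh-7.5 cells incubated with compound, then viability read by MTT. Time stated as 72 h for Huh7-J20 and Huh7-J17, and 48 h for Huh-7.5. Results expressed relative to DMSO-treated cells (100%); CC50 from the dose-response curve.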

[10] = Cytotoxicity against human Huh7-J17 cells assessed as decrease in cell viability after 72 hrs by MTT assay; format: cell-based; method in brief: as §5
Hepatitis C virus [11] = experiment: as §4, with “of complete” for “of”, “life cycle” for “entry”, “subsequent addition of fresh medium with” for “subsequent”, “compound” for “compound washout”; format: functional, organism-based; settings: Hepacivirus hominis, JFH-1; method in brief: as §3
Hepatitis C virus [12] = experiment: Antiviral activity against HCV genotype 2a JFH1 infected in human Huh7-J20 cells assessed as inhibition of viral assembly at 1.56 to 75 uM after 72 hrs by SEAP reporter assay; format: functional, organism-based; settings: Hepacivirus hominis, JFH-1; method in brief: as §3
Hepatitis C virus [13] = experiment: Antiviral activity against HCV Jc1/JFH infected in human Huh7.5 cells assessed as reduction of pseudo-plaque formation at 80 uM after 72 hrs by immunoperoxidase monolayer assay relative to control; format: functional, Hepacivirus hominis; parameters: scale not given: the % may be the effect or the level left; method in brief: as §2
[14] = system: Classical swine fever virus; experiment: Antiviral activity against CSFV infected in SK6 cells assessed as reduction of pseudo-plaque formation at 9 uM after 2 days by immunoperoxidase monolayer assay relative to control; format: functional; parameters: scale not given: the % may be the effect or the level left
[15] = Effect on actin levels in SK6 cells at 2.5 to 10 uM under non-reducing condition after 48 hrs by Western blot method; format: ADME, cell-based, Sus scrofa; settings: pig
[16] = Effect on actin levels in human Huh7.5 cells at 6.25 to 100 uM under reducing condition after 48 hrs by Western blot method; format: ADME, cell-based
Method in brief: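 Huh-7.5 cells infected with HCV (MOI 0.1), washed after 1–6 h, then treated with inhibitor. Lysed in RIPA buffer with protease inhibitors after 48 h (methods; legend gives 72 h p.i.). 20 µg protein run on reducing SDS-PAGE; Western blot probed with anti-E1 mAb (1:2000) and anti-actin (1:1000).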

Hepatitis C virus [17] = experiment: Antiviral activity against HCV Jc1/JFH infected in human Huh7.5 cells assessed as downregulation of NS5B gene expression after 48 hrs by RT-PCR method; format: functional, organism-based; settings: Hepacivirus hominis
Method in brief: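 Huh-7.5 cells infected with HCV (MOI 0.1) for 4 h, washed, then cultured with compound for 48 h. Total RNA isolated; 1 µg reverse-transcribed with an NS5B-specific reverse primer, then PCR for NS5B. Band densitometry expressed as % of untreated infected control.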

Hepatitis C virus [18] = experiment: Antiviral activity against HCV infected in human Huh7-J17 cells assessed as inhibition of viral RNA replication after 72 hrs by bright-glo luciferase reporter assay; format: functional, organism-based, Hepacivirus hominis
Method in brief: (§6)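 Huh7-J17 replicon cells seeded in 96-well plates together with compound, DMSO or sofosbuvir and incubated 72 h. Cells lysed and luciferase read with Bright-Glo. Values expressed as % of DMSO-treated cells; IC50 from dose-response fit; three experiments.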

[19] = system: Classical swine fever virus; experiment: Inhibition of CSFV glycosyltransferase in SK6 cells assessed as downregulation of viral E2 levels under non-reducing condition after 48 hrs by Western blot method; format: cell-based
Hepatitis C virus [20] = experiment: Antiviral activity against HCV infected in human Huh7-J17 cells assessed as inhibition of viral RNA replication at 75 uM after 72 hrs by bright-glo luciferase reporter assay relative to control; format: functional, Hepacivirus hominis; method in brief: as §6

Compound: CC(=O)OC[C@H]1O[C@@H](Sc2ccc(NC(=O)CCC(=O)OC[C@H]3O[C@@H](n4ccc(=O)n(C(=O)c5ccccc5)c4=O)[C@H](O[Si](C)(C)C(C)(C)C)[C@@H]3O[Si](C)(C)C(C)(C)C)cn2)[C@H](OC(C)=O)[C@@H](OC(C)=O)[C@@H]1OC(C)=O
- selectivity ratio [1]: 3.5
- IC50 (Hepatitis C virus [2]): 45 µM
- IC50 [3]: 13 µM
- Activity [4]: Dose-dependent effect
- CC50 at 48 h [4]: 45 µM
- selectivity ratio [5]: 1.6
- CC50 at 72 h [6]: 71 µM

Compound: CC(=O)OC[C@H]1O[C@@H](Sc2ccc(NC(=O)CCC(=O)OC[C@H]3O[C@@H](n4ccc(=O)[nH]c4=O)[C@@H]4OC(C)(C)O[C@@H]43)cn2)[C@H](OC(C)=O)[C@@H](OC(C)=O)[C@@H]1OC(C)=O
- selectivity ratio [1]: 2
- IC50 (Hepatitis C virus [2]): 231 µM
- IC50 [3]: 103 µM
- Activity [4]: Dose-dependent effect
- CC50 at 48 h [4]: 207 µM
- selectivity ratio [5]: 1.4
- CC50 at 72 h [6]: 328 µM

Compound: CC(=O)OC[C@H]1O[C@@H](Sc2ccc(NC(=O)[C@H]3O[C@@H](n4ccc(=O)[nH]c4=O)[C@H](O[Si](C)(C)C(C)(C)C)[C@@H]3O[Si](C)(C)C(C)(C)C)cn2)[C@H](OC(C)=O)[C@@H](OC(C)=O)[C@@H]1OC(C)=O
- inhibition (Hepatitis C virus [7]): Active
- inhibition (Hepatitis C virus [8]): inactive
- Activity [9]: Non-Toxic
- selectivity ratio [1]: 28.7
- CC50 at 72 h [10]: 185 µM
- Activity (Hepatitis C virus [2]; Hepacivirus hominis): Dose-dependent effect
- IC50 (Hepatitis C virus [2]): 7 µM
- inhibition (Hepatitis C virus [11]): Active
- inhibition (Hepatitis C virus [12]): Active
- Activity (Hepatitis C virus [13]): >90%
- IC50 [3]: 3 µM
- Activity [14]: >90%
- Activity [15]: Non-Toxic
- Activity [16]: Non-Toxic
- Activity (Hepatitis C virus [17]): Dose-dependent effect
- IC50 (Hepatitis C virus [18]): 4 µM
- inhibition [19]: Dose-dependent effect
- Activity [4]: Dose-dependent effect
- CC50 at 48 h [4]: 86 µM
- inhibition at 75 µM (Hepatitis C virus [20]): 90%
- selectivity ratio [5]: 19.3
- CC50 at 72 h [6]: 135 µM

Compound: CC(=O)OC[C@H]1O[C@@H](Sc2ccc(NC(=O)CCC(=O)OC[C@H]3O[C@@H](n4ccc(=O)[nH]c4=O)[C@@H]4OC(C)(C)O[C@@H]43)cn2)[C@H](OC(C)=O)[C@@H](OC(C)=O)[C@H]1OC(C)=O
- selectivity ratio [1]: 4
- IC50 (Hepatitis C virus [2]): 213 µM
- IC50 [3]: 49 µM
- Activity [4]: Dose-dependent effect
- CC50 at 48 h [4]: 194 µM
- selectivity ratio [5]: 1.6
- CC50 at 72 h [6]: 340 µM

Compound: CC(=O)OC[C@H]1O[C@@H](Sc2ccc(NC(=O)[C@H]3O[C@@H](n4ccc(=O)[nH]c4=O)[C@H](O)[C@@H]3O)cn2)[C@H](OC(C)=O)[C@@H](OC(C)=O)[C@@H]1OC(C)=O
- selectivity ratio [1]: 1.1
- IC50 (Hepatitis C virus [2]): 373 µM
- IC50 [3]: 320 µM
- Activity [4]: Dose-dependent effect
- CC50 at 48 h [4]: 350 µM
- selectivity ratio [5]: 1.1
- CC50 at 72 h [6]: 402 µM

Reference: ChEMBL document CHEMBL4138118, “Novel thioglycosyl analogs of glycosyltransferase substrates as antiviral compounds against classical swine fever virus and hepatitis C virus” (Eur J Med Chem, 2017)
